Values after ≈ are worked out from the molar mass of the structure shown.
Legend:
[1] = molecular target: T1, Penicillin-binding protein 1A (Escherichia coli K-12) (UniProt P02918); assay: Affinity against penicillin binding protein 1a of Escherichia coli UB1005 (DC0) was evaluated.
T1 sequence (whole entry): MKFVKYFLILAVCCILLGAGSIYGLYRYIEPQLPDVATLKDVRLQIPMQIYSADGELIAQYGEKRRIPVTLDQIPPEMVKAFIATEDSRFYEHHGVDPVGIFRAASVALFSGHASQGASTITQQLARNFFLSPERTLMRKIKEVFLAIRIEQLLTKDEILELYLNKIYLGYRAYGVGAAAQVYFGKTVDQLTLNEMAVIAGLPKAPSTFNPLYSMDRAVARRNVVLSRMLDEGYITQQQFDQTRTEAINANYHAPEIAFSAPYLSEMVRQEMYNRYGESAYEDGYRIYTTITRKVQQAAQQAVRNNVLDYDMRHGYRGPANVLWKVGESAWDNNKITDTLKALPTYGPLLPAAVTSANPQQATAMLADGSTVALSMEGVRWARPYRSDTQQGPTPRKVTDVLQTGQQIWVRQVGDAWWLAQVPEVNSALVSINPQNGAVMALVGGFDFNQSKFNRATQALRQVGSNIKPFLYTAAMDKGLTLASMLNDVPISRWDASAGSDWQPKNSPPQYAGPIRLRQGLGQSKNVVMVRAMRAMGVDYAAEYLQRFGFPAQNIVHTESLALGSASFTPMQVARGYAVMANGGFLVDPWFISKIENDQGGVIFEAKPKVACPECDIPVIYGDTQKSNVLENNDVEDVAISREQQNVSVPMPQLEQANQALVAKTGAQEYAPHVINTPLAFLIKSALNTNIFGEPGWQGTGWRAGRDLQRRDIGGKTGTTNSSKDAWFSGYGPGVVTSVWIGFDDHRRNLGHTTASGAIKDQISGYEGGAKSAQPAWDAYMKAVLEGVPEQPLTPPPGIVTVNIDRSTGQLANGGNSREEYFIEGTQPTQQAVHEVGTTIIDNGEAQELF
In short: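 Solubilized membranes from sonicated E. coli UB1005 were used. Binding to penicillin-binding proteins was measured as inhibition of [14C]penicillin G binding.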

[2] = molecular target: T2, Penicillin-binding protein 1B (Escherichia coli K-12) (UniProt P02919); assay: Affinity for penicillin binding protein 1b of Escherichia coli UB1005 (DC0) was evaluated.; design: unit not given here
T2 sequence (whole entry): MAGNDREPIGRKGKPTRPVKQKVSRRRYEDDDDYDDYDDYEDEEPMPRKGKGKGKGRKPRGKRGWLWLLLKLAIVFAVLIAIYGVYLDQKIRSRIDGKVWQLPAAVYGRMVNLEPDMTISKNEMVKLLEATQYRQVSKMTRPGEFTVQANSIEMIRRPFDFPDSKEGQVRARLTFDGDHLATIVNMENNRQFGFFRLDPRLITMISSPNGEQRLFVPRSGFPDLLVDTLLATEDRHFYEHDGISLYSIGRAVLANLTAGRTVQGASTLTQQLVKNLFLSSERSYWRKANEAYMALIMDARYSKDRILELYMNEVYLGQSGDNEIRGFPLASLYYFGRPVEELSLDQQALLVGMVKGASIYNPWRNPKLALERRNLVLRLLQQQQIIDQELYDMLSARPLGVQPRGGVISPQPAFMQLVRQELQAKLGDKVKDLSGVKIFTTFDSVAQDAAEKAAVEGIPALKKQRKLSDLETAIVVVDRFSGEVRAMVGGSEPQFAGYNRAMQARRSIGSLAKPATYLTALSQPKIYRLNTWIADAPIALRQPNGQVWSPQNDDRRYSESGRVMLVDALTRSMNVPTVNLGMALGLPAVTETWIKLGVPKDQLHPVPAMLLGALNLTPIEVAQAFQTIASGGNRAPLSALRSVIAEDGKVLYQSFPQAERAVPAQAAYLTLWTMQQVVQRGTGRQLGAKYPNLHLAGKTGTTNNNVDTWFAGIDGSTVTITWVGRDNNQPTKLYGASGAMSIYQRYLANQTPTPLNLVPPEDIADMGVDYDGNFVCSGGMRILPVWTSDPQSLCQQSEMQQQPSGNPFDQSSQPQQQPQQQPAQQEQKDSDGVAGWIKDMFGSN
In short: (§1)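 Solubilised membranes from sonicated E. coli UB1005 served as the binding-protein source. Binding was read as inhibition of [14C]penicillin G binding.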

[3] = molecular target: T3, Peptidoglycan D,D-transpeptidase MrdA (Escherichia coli K-12) (UniProt P0AD65); assay: Affinity for penicillin binding protein 2 of Escherichia coli UB1005 (DC0) was evaluated.; design: unit not given here; in short: as §1
T3 sequence (whole entry): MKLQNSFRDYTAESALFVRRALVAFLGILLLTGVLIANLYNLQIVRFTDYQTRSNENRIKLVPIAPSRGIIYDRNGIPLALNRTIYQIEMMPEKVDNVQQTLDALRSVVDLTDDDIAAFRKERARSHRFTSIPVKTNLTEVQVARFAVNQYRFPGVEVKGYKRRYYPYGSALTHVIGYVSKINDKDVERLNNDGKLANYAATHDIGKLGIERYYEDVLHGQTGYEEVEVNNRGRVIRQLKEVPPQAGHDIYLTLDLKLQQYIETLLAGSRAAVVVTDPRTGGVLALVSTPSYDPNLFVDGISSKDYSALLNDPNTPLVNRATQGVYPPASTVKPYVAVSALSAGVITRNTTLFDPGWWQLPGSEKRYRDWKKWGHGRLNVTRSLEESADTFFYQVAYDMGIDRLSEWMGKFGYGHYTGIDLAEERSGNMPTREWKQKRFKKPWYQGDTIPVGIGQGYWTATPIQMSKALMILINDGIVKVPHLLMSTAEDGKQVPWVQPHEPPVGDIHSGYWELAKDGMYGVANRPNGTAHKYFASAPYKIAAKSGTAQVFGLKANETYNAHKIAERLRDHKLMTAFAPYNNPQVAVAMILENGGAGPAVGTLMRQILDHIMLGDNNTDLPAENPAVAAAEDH

Escherichia coli [4] = assay: Minimum inhibitory concentration against E. coli UB1005 (DC0)
Escherichia coli [5] = assay: In vitro minimum inhibitory concentration was measured against Escherichia coli ATCC 25922 strain.; format: functional
In short: (§2)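 Streptococci were tested on brain heart infusion agar plus 20 units/mL catalase, Proteus on Mueller-Hinton with 3% agar, and others on Mueller-Hinton agar. Inocula were 100-fold-diluted overnight cultures, about 3 × 10^4 CFU/spot, read after overnight incubation at 36 °C.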

Staphylococcus aureus [6] = assay: In vitro minimum inhibitory concentration was measured against Staphylococcus aureus 67-0 (Methicillin resistant) strain.; format: functional
Proteus vulgaris = assay: In vitro minimum inhibitory concentration was measured against Proteus vulgaris 1028BC (beta lactamase producer) strain.; format: functional; in short: as §2
Enterobacter cloacae [7] = assay: In vitro minimum inhibitory concentration was measured against Enterobacter cloacae 5699 strain.; format: functional
Staphylococcus aureus [8] = assay: In vitro minimum inhibitory concentration was measured against Staphylococcus aureus 753 (Methicillin resistant) strain.; format: functional
Proteus mirabilis = assay: In vitro minimum inhibitory concentration was measured against Proteus mirabilis 90 strain.; format: functional; in short: as §2
Staphylococcus aureus [9] = assay: In vitro minimum inhibitory concentration was measured against Staphylococcus aureus smith strain.; format: functional
Citrobacter freundii = assay: In vitro minimum inhibitory concentration was measured against Citrobacter freundii BS-16 (beta lactamase producer) strain.; format: functional
In short: as §2, with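 “MICs were determined by agar dilution with 2-fold dilutions giving final 128–0.0156 µg/mL, extended to 0.000977 µg/mL where needed. Streptococci” for “Streptococci”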

Klebsiella pneumoniae = assay: In vitro minimum inhibitory concentration was measured against Klebsiella pneumoniae A strain.; format: functional; in short: as §2
Pseudomonas aeruginosa [10] = assay: In vitro minimum inhibitory concentration was measured against Pseudomonas aeruginosa 18S/H strain.; format: functional; in short: as §2
Pseudomonas aeruginosa [11] = assay: In vitro minimum inhibitory concentration was measured against Pseudomonas aeruginosa 8780 strain.; format: functional; in short: as §2
Escherichia coli [12] = assay: In vitro minimum inhibitory concentration was measured against Escherichia coli 257 strain.; format: functional; in short: as §2
Serratia marcescens = assay: In vitro minimum inhibitory concentration was measured against Serratia marcescens 1071(beta lactamase producer) strain.; format: functional; in short: as §2
Enterobacter cloacae [13] = assay: In vitro minimum inhibitory concentration was measured against Enterobacter cloacae p99 (beta lactamase producer) strain.; format: functional
Streptococcus pneumoniae = assay: In vitro minimum inhibitory concentration was measured against Streptococcus pneumoniae 6301 strain; format: functional; in short: as §2
Enterococcus faecalis = assay: In vitro minimum inhibitory concentration was measured against Enterococcus faecalis ATCC 29212 strain.; format: functional; in short: as §2
Micrococcus luteus = assay: In vitro minimum inhibitory concentration was measured against Micrococcus luteus ATCC 9341 strain.; format: functional; in short: as §2
Escherichia coli [14] = assay: In vitro minimum inhibitory concentration was measured against Escherichia coli TEM-1 (Beta lactamase producer) strain.; format: functional; in short: as §2
Streptococcus pyogenes = assay: In vitro minimum inhibitory concentration was measured against Streptococcus pyogenes 4 strain.; format: functional; in short: as §2
Escherichia coli [15] = assay: Minimum inhibitory concentration for DC2, a permeability mutant
In short: as §2, with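 “MICs were determined by agar dilution with 2-fold dilutions giving final 128–0.0156 µg/mL, extended to 0.000977 µg/mL where needed. Streptococci” for “Streptococci”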

[16] = tested on: Penicillin-binding protein 3 (Escherichia coli); assay: Affinity for penicillin binding protein 3 of Escherichia coli UB1005 (DC0) was evaluated.; design: unit not given here
[17] = molecular target: T1, Penicillin-binding protein 1A (Escherichia coli K-12); assay: Affinity for penicillin binding protein 1a of Escherichia coli UB1005 (DC0) was evaluated.; design: unit not given here; in short: as §1

Compound | Binding affinity [1] | Binding affinity [2] | Binding affinity [3] | MIC (Escherichia coli [4]) [µg/mL] | MIC (Escherichia coli [5]) [µg/mL] | MIC (Staphylococcus aureus [6]) [µg/mL] | MIC (Proteus vulgaris) [µg/mL] | MIC (Enterobacter cloacae [7]) [µg/mL] | MIC (Staphylococcus aureus [8]) [µg/mL] | MIC (Proteus mirabilis) [µg/mL] | MIC (Staphylococcus aureus [9]) [µg/mL] | MIC (Citrobacter freundii) [µg/mL] | MIC (Klebsiella pneumoniae) [µg/mL] | MIC (Pseudomonas aeruginosa [10]) [µg/mL] | MIC (Pseudomonas aeruginosa [11]) [µg/mL] | MIC (Escherichia coli [12]) [µg/mL] | MIC (Serratia marcescens) [µg/mL] | MIC (Enterobacter cloacae [13]) [µg/mL] | MIC (Streptococcus pneumoniae) [µg/mL] | MIC (Enterococcus faecalis) [µg/mL] | other results
CCN1CCN(C(=O)N[C@@H](C(=O)N[C@@H]2C(=O)N3C(C(=O)O)=C(CSc4nnnn4C)CS[C@H]23)c2ccc(O)cc2)C(=O)C1=O | 10 | 10 | 2 | 0.031 (≈ 0.048 µM) |  |  |  |  |  |  |  |  |  |  |  |  |  |  |  |  | 
CC(C)(O/N=C(\C(=O)N[C@@H]1C(=O)N2C(C(=O)[O-])=C(C[n+]3ccccc3)CS[C@H]12)c1csc(N)n1)C(=O)O | 10 | 10 | > 100 | 0.125 (≈ 0.229 µM) |  |  |  |  |  |  |  |  |  |  |  |  |  |  |  |  | 
CC(=O)OCC1=C(C(=O)O)N2C(=O)[C@@H](NC(=O)C(O)c3ccccc3)[C@H]2SC1 (stereo partly specified) |  |  |  |  | 2 (≈ 4.92 µM) | 64 (≈ 157 µM) | > 128 | 16 (≈ 39.4 µM) | 128 (≈ 315 µM) | 2 (≈ 4.92 µM) | 0.5 (≈ 1.23 µM) | > 128 | 2 (≈ 4.92 µM) | > 128 | > 128 | 2 (≈ 4.92 µM) | > 128 | > 128 | 0.125 (≈ 0.308 µM) | 16 (≈ 39.4 µM) | MIC (Micrococcus luteus): 0.125 µg/mL (≈ 0.308 µM); MIC (Escherichia coli [14]): 8 µg/mL (≈ 19.7 µM); MIC (Streptococcus pyogenes): 0.063 µg/mL (≈ 0.155 µM)
CO/N=C(\C(=O)N[C@@H]1C(=O)N2C(C(=O)O)=C(CN3CCNCC3)CS[C@H]12)c1csc(N)n1 |  | 100 | > 100 |  | 0.25 (≈ 0.519 µM) | > 128 | > 128 | 0.5 (≈ 1.04 µM) | > 128 | 0.5 (≈ 1.04 µM) | 4 (≈ 8.31 µM) | 128 (≈ 266 µM) | 0.125 (≈ 0.26 µM) | > 128 | 64 (≈ 133 µM) | 0.25 (≈ 0.519 µM) | 8 (≈ 16.6 µM) | 128 (≈ 266 µM) | 0.063 (≈ 0.131 µM) | 4 (≈ 8.31 µM) | MIC (Escherichia coli [15]): 0.25 µg/mL (≈ 0.519 µM); Binding affinity [16]: 100; Binding affinity [17]: > 100; MIC (Micrococcus luteus): 0.25 µg/mL (≈ 0.519 µM); MIC (Escherichia coli [14]): 0.5 µg/mL (≈ 1.04 µM); MIC (Streptococcus pyogenes): 0.031 µg/mL (≈ 0.0644 µM)

— ChEMBL document CHEMBL1127320, “Dual-action cephalosporins incorporating a 3'-tertiary-amine-linked quinolone” (J Med Chem, 1994)
